What is called pIC50 is the IC50 on a negative log10 scale, so that one unit is a factor of ten. The low end stands for a high IC50, the high end for a low IC50. As usually defined, the CC50 is the concentration giving 50% cytotoxicity. Higher therefore signals better tolerance by the cells. A word on the pEC50: it is the EC50 on a negative log10 scale, so that one unit is a factor of ten.

From ChEMBL document CHEMBL1909641, “Rational design of 2-pyrrolinones as inhibitors of HIV-1 integrase” (Bioorg Med Chem Lett, 2011) come the findings set out here.

Molecules are shown by their SMILES. pEC50, pIC50: −log10 of the molar value.

The target in data set [1] is T1, Human immunodeficiency virus type 1 integrase (Human immunodeficiency virus 1, UniProt Q7ZJM1). Nature of the data set: Inhibition of HIV1 integrase-mediated single strand tansfer of viral DNA after 30 mins by PAGE.
T1 sequence (Q7ZJM1 whole entry): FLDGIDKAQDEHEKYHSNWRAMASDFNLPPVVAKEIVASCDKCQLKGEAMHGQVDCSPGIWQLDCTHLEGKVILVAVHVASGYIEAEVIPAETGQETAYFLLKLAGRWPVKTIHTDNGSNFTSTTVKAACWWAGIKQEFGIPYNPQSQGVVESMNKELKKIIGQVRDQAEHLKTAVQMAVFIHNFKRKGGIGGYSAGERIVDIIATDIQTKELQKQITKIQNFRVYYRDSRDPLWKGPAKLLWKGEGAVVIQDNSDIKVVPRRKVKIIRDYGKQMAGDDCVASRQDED
Data set [2] concerns the target T1, Human immunodeficiency virus type 1 integrase. Nature of the data set: Inhibition of HIV1 integrase-mediated 3' processing of viral DNA after 30 mins by PAGE.
Data set [3] can be described thus: Cytotoxicity against human TZM-bl cells infected with HIV1 pNL4.3. In kind it is cell-based. In short, it runs like this: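 CC50 is the cytostatic concentration required to kill 50% of TZM-bl cells.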
In data set [4] the test system is Human immunodeficiency virus 1. Nature of the data set: Antiviral activity against HIV1 pNL4.3 infected in human TZM-bl cells by luciferase reporter gene assay. In kind it is functional, organism-based. The conditions noted are these: for EC50: tzm-bl. (In general: Reporter assays use an easily measured gene product as a stand-in for the process of interest.)
Data set [5] in a line: Selectivity index, ratio of CC50 against human TZM-bl cells to EC50 for inhibition of HIV1 integrase activity in TZM-bl cells infected with HIV1 pNL4.3. In kind it is toxicity, cell-based. The conditions noted are these: read-out: Ratio CC50/EC50. In short, it runs like this: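 SI is calculated as the CC50 in TZM-bl cells divided by the antiviral EC50.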

As for `O=C(C1=C(O)C(=O)N(c2ccccc2)C1c1ccc([N+](=O)[O-])cc1)c1ccccc1` (stereo not given), the negative-log IC50 (pIC50) in data set [1] is 4.36; in data set [2], 4.05. Further, the midpoint of cytotoxicity in data set [3], the CC50, lay at 790 µM. Besides, the EC50 entry in data set [4] is on record as “Not Active”.
`CC(C)CN1C(=O)C(O)=C(C(=O)c2ccccc2)C1c1ccccc1` (stereo not given): the pIC50 in data set [1] and in data set [2] was below 4.00 each time.
`COc1ccc(CCN2C(=O)C(O)=C(C(=O)c3ccccc3)C2c2ccc(O)cc2)cc1` (stereo not given): the figures for the pIC50 in data set [1] and in data set [2] were 4.00 and below 4.00, respectively. Also, the midpoint of cytotoxicity in data set [3], the CC50, lay at 459 µM. Besides, the EC50 result in data set [4] is listed as “Not Active”.
Consider `CN1C(=O)C(O)=C(C(=O)c2ccccc2)C1c1cccc(Cl)c1` (stereo not given), for which the pIC50 in data set [1] and in data set [2] was below 4.00 in each case.
In the case of `COc1ccc(CCN2C(=O)C(O)=C(C(=O)c3ccccc3)C2c2ccccc2)cc1` (stereo not given), the pIC50 in data set [1] was 4.35; in data set [2], 4.10. In addition, in data set [3], the CC50 amounted to 830 µM. In data set [4], the EC50 entry is listed as “Not Active”.
Take `CN1C(=O)C(O)=C(C(=O)c2ccccn2)C1c1cccc(Cl)c1` (stereo not given): the negative-log IC50 (pIC50) in data set [1] and in data set [2] was below 4.00 throughout.
For the compound `COc1ccc(CCN2C(=O)C(O)=C(C(=O)c3ccccn3)C2c2cccc(Cl)c2)cc1` (stereo not given), the negative-log IC50 (pIC50) in data set [1] is 4.40; in data set [2], 4.11. In addition, the half-maximal cytotoxic concentration (CC50) in data set [3] was 26.6 µM. Also, the selectivity ratio in data set [5] is 83.7. The pEC50 in data set [4] (Human immunodeficiency virus 1, pNL4.3, TZM-bl, read-out: EC50) was 6.50.
For the compound `CN1C(=O)C(O)=C(C(=O)c2ccccc2)C1c1ccc([N+](=O)[O-])cc1` (stereo not given), the pIC50 in data set [1] and in data set [2] was below 4.00 throughout.
